Measured values collected from several papers.

Compound	target or system	assay	system	conditions	quantity	value
COc1ccc(CNC[C@](O)(COCc2ccc(F)cc2)[C@@H]2CC[C@@H](C)C[C@H]2OCc2ccc(F)cc2)cc1	MDA-MB-231	cell growth or viability, MTT	–	30 µM, 72 h	inhibition	99.4%
CC(=NNC(=O)COc1ccc2c(C)c(Cc3ccccc3)c(=O)oc2c1C)c1ccc(Br)cc1	MDA-MB-231	cell growth or viability, MTT	–	500 µg/mL	viability	19.9%
O=C(CO/N=c1\cc2n(-c3ccc(Cl)cc3)c3ccccc3nc-2cc1Nc1ccc(Cl)cc1)NCc1ccc(C(F)(F)F)cc1	Neisseria gonorrhoeae	microbial growth	ATCC49226	–	MIC	15 µM
O=C1C(Br)=C(Br)C(=O)c2ccccc21	Lodderomyces parapsilosis	microbial growth, broth dilution	ATCC22019	24 h	MIC	< 1.56 µg/mL
CO/N=c1\cc2n(-c3ccc(Cl)cc3)c3ccccc3nc-2cc1Nc1ccc(Cl)cc1	Neisseria gonorrhoeae	microbial growth	ATCC49226	–	MIC	0.94 µM
CCOc1ccc2c(C)c(CC)c(=O)oc2c1C	MDA-MB-231	cell growth or viability, MTT	–	31.25 µg/mL	viability	100%
O/N=c1\cc2n(-c3ccc(Cl)cc3)c3ccccc3nc-2cc1Nc1ccc(Cl)cc1	Neisseria gonorrhoeae	microbial growth	ATCC49226	–	MIC	0.03 µM
COc1ccc(COC[C@@](O)(CNCc2ccccc2)[C@@H]2CC[C@@H](C)C[C@H]2OCc2ccc(OC)cc2)cc1	MDA-MB-231	cell growth or viability, MTT	–	30 µM, 72 h	inhibition	101%
C[C@H](NC(=O)CO/N=c1\cc2n(-c3ccc(Cl)cc3)c3ccccc3nc-2cc1Nc1ccc(Cl)cc1)C(=O)OC(C)(C)C	Neisseria gonorrhoeae	microbial growth	ATCC49226	–	MIC	3.75 µM
COc1ccc(COC[C@@](O)(CNCc2ccc(F)cc2)[C@@H]2CC[C@@H](C)C[C@H]2OCc2ccc(OC)cc2)cc1	MDA-MB-231	cell growth or viability, MTT	–	10 µM, 72 h	inhibition	91.7%
CCc1c(C)c2ccc(OCc3nnc(S)n3N)c(C)c2oc1=O	MDA-MB-231	cell growth or viability, MTT	–	62.5 µg/mL	viability	69.4%
C[C@@H]1CC[C@@H]([C@@](C)(O)Cn2cnc3ccccc32)[C@H](OCc2ccccc2)C1	MDA-MB-231	cell growth or viability, MTT	–	30 µM, 72 h	inhibition	80%
Cc1c(Cc2ccccc2)c(=O)oc2c(C)c(OCC(=O)NN=Cc3ccccc3)ccc12	MDA-MB-231	cell growth or viability, MTT	–	125 µg/mL	viability	8.96%
C[C@@H]1CC[C@@H]([C@](O)(CNCc2cccc3ccccc23)COCc2ccccc2)[C@H](OCc2ccccc2)C1	MDA-MB-231	cell growth or viability, MTT	–	10 µM, 72 h	inhibition	96.8%
Cc1c(Cc2ccccc2)c(=O)oc2c(C)c(OCC(=O)NN=Cc3ccc([N+](=O)[O-])cc3)ccc12	MDA-MB-231	cell growth or viability, MTT	–	500 µg/mL	viability	14.4%
